Measured values reported in ChEMBL document CHEMBL1124347, “Enantioselectivity of muscarinic antagonists. Isomeric 2-cyclohexyl-2-phenyl-5-[(dimethylamino)methyl]-1,3-oxathiolane 3-oxide methiodides” (J Med Chem, 1989).

What was measured:
[1] = biological target: Muscarinic acetylcholine receptor; assay: Dissociation constant estimated by Schild analysis for antimuscarinic activity in guinea pig bladder; format: protein assay, Cavia porcellus
Method in brief: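 Longitudinal bladder strip (2 mm wide, urethra to apex) in PSS at 37 °C, with isometric recording. Tissue was equilibrated 30 min, and carbachol control curves were run as for ileum. Dose ratios (carbachol ED50 after/before antagonist) were taken at 3–4 antagonist concentrations, each tested 4–8 times. pA2 came from Schild plots with slope fixed at −1.0.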

[2] = biological target: Muscarinic acetylcholine receptor; assay: Dissociation constant estimated by Schild analysis for antimuscarinic activity in guinea pig heart; format: protein assay, Cavia porcellus
Method in brief: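 Guinea pig heart preparation with carbachol as agonist and water as solvent for drugs. Dose ratios (carbachol ED50 with/without antagonist) were measured at 3–4 antagonist concentrations, 4–8 replicates each. Parallel untreated tissues monitored sensitivity drift. pA2 was estimated by Schild analysis with slope constrained to −1.0; means ± SE.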

[3] = biological target: Muscarinic acetylcholine receptor; assay: Dissociation constant estimated by Schild analysis for antimuscarinic activity for guinea pig ileum; format: tissue-based, Cavia porcellus
Method in brief: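 Terminal ileum segments (2 cm, taken about 5 cm from the ileocecal junction) in PSS at 37 °C, with isotonic recording. After 30 min equilibration, carbachol dose–response curves were run at 30-min intervals; the second served as control. Antagonist was applied for 30 min, then the carbachol curve repeated. Dose ratios were taken at 3–4 concentrations, n=4–8 each. pA2 came from Schild analysis, slope constrained to −1.0.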

| pA2 [1] | pA2 [2] | pA2 [3] | SMILES |
| --- | --- | --- | --- |
| 7.53 | 7.45 | 7.73 | C[N+](C)(C)C[C@@H]1C[S+]([O-])[C@@](c2ccccc2)(C2CCCCC2)O1.[I-] (mixture of isomers; form 2) |
| 5.94 | 5.54 | 6.07 | C[N+](C)(C)C[C@@H]1C[S@@+]([O-])[C@](c2ccccc2)(C2CCCCC2)O1.[I-] (stereo in doubt; (+)-3) |
| 5.49 | 5.37 | 5.52 | C[N+](C)(C)C[C@@H]1C[S+]([O-])[C@@](c2ccccc2)(C2CCCCC2)O1.[I-] (single isomer, unassigned; (-)-7) |
| 5.89 | 5.96 | 6.05 | C[N+](C)(C)C[C@@H]1C[S@@+]([O-])[C@](c2ccccc2)(C2CCCCC2)O1.[I-] (racemic) |
| 5.56 | 5.44 | 5.96 | C[N+](C)(C)C[C@@H]1C[S+]([O-])[C@@](c2ccccc2)(C2CCCCC2)O1.[I-] (single isomer, unassigned; (+)-8) |
| 7.73 | 7.69 | 7.84 | C[N+](C)(C)C[C@@H]1C[S+]([O-])[C@@](c2ccccc2)(C2CCCCC2)O1.[I-] (single isomer, unassigned; (+)-7) |
| 5.52 | 5.48 | 5.55 | C[N+](C)(C)C[C@@H]1C[S@+]([O-])[C@](c2ccccc2)(C2CCCCC2)O1.[I-] (stereo in doubt; (-)-4) |
| 5.83 | 5.93 | 5.93 | C[N+](C)(C)C[C@@H]1C[S+]([O-])[C@@](c2ccccc2)(C2CCCCC2)O1.[I-] (mixture of isomers; form 1) |
| 7.19 | 6.8 | 7.19 | C[N+](C)(C)C[C@@H]1C[S@+]([O-])[C@](c2ccccc2)(C2CCCCC2)O1.[I-] (stereo in doubt; (+)-4) |
| 5.88 | 6.24 | 5.75 | C[N+](C)(C)C[C@@H]1C[S@@+]([O-])[C@](c2ccccc2)(C2CCCCC2)O1.[I-] (stereo in doubt; (-)-3) |
| 6.96 | 6.53 | 6.91 | C[N+](C)(C)C[C@@H]1C[S@+]([O-])[C@](c2ccccc2)(C2CCCCC2)O1.[I-] (stereo in doubt; (+\-)-4) |
| 6.07 | 6.01 | 6.17 | C[N+](C)(C)C[C@@H]1C[S+]([O-])[C@@](c2ccccc2)(C2CCCCC2)O1.[I-] (single isomer, unassigned; (-)-8) |
